Values after ≈ are worked out from the molar mass of the structure shown.
How the values were obtained:
[1] = system: Staphylococcus epidermidis; assay: Antibacterial activity against methicillin-sensitive Staphylococcus epidermidis ATCC 12228 after 18 to 24 hrs by two-fold serial dilution method; assay type: functional
In short: (§1)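 Agar two-fold dilution MIC. Compounds were dissolved in 0.1 N NaOH and water, then serially diluted in melted Mueller-Hinton agar, with top concentrations starting at 128. Plates were inoculated at about 10 cfu and incubated at 35 °C for 18–24 h. MIC was taken as the lowest concentration giving 90% inhibition of growth.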

[2] = system: Staphylococcus epidermidis; assay: Antibacterial activity against methicillin-resistant Staphylococcus epidermidis 13-3 after 18 to 24 hrs by two-fold serial dilution method; assay type: functional
In short: (§2)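 Agar two-fold serial dilution in Mueller-Hinton agar. Strains came from the Chinese Center for Disease Control and Prevention. Compounds were dissolved in 0.1 N NaOH and water, then diluted in melted agar to final levels stepping down from 128. Plates were inoculated with bacterial cfu and incubated at 35 C for 18–24 h. MIC is the lowest concentration giving 90% growth inhibition.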

Staphylococcus aureus [3] = assay: Antibacterial activity against methicillin-sensitive Staphylococcus aureus ATCC 29213 after 18 to 24 hrs by two-fold serial dilution method; assay type: functional; in short: as §2
Staphylococcus aureus [4] = assay: Antibacterial activity against methicillin-resistant Staphylococcus aureus ATCC 33591 after 18 to 24 hrs by two-fold serial dilution method; assay type: functional; in short: as §2
Enterococcus faecalis [5] = assay: Antibacterial activity against Enterococcus faecalis ATCC 29212 after 18 to 24 hrs by two-fold serial dilution method; assay type: functional; in short: as §1
Enterococcus faecalis [6] = assay: Antibacterial activity against Enterococcus faecalis ATCC 51299 after 18 to 24 hrs by two-fold serial dilution method; assay type: functional; in short: as §1
Enterococcus faecium [7] = assay: Antibacterial activity against Enterococcus faecium ATCC 700221 after 18 to 24 hrs by two-fold serial dilution method; assay type: functional; in short: as §1
Enterococcus faecium [8] = assay: Antibacterial activity against Enterococcus faecium 13-7 after 18 to 24 hrs by two-fold serial dilution method; assay type: functional; in short: as §1
Escherichia coli [9] = assay: Antibacterial activity against extended-spectrum beta-lactamase deficient Escherichia coli ATCC 25922 after 18 to 24 hrs by two-fold serial dilution method; assay type: functional; in short: as §1
Escherichia coli [10] = assay: Antibacterial activity against extended-spectrum beta-lactamase harboring Escherichia coli ATCC 35218 after 18 to 24 hrs by two-fold serial dilution method; assay type: functional; in short: as §2
Klebsiella pneumoniae [11] = assay: Antibacterial activity against extended-spectrum beta-lactamase harboring Klebsiella pneumoniae ATCC 700603 after 18 to 24 hrs by two-fold serial dilution method; assay type: functional; in short: as §2
Klebsiella pneumoniae [12] = assay: Antibacterial activity against extended-spectrum beta-lactamase deficient Klebsiella pneumoniae 15-2 after 18 to 24 hrs by two-fold serial dilution method; assay type: functional; in short: as §1
Pseudomonas aeruginosa = assay: Antibacterial activity against Pseudomonas aeruginosa ATCC 27853 after 18 to 24 hrs by two-fold serial dilution method; assay type: functional; in short: as §1
[13] = system: Acinetobacter calcoaceticus; assay: Antibacterial activity against Acinetobacter calcoaceticus ATCC 19606 after 18 to 24 hrs by two-fold serial dilution method; assay type: functional; in short: as §1
Enterobacter cloacae = assay: Antibacterial activity against Enterobacter cloacae ATCC 43560 after 18 to 24 hrs by two-fold serial dilution method; assay type: functional
Klebsiella aerogenes = assay: Antibacterial activity against Enterobacter aerogenes ATCC 13048 after 18 to 24 hrs by two-fold serial dilution method; assay type: functional; in short: as §1
Serratia marcescens = assay: Antibacterial activity against Serratia marcescens ATCC 21074 after 18 to 24 hrs by two-fold serial dilution method; assay type: functional; in short: as §1
Morganella morganii = assay: Antibacterial activity against Morganella morganii ATCC 25830 after 18 to 24 hrs by two-fold serial dilution method; assay type: functional; in short: as §1
Providencia rettgeri = assay: Antibacterial activity against Providencia rettgeri ATCC 31052 after 18 to 24 hrs by two-fold serial dilution method; assay type: functional; in short: as §1
Proteus vulgaris = assay: Antibacterial activity against Proteus vulgaris ATCC 29905 after 18 to 24 hrs by two-fold serial dilution method; assay type: functional; in short: as §1
Proteus mirabilis = assay: Antibacterial activity against Proteus mirabilis 13-1 after 18 to 24 hrs by two-fold serial dilution method; assay type: functional; in short: as §1
[14] = system: Stenotrophomonas maltophilia; assay: Antibacterial activity against Stenotrophomonas maltophilia ATCC 13636 after 18 to 24 hrs by two-fold serial dilution method; assay type: functional; in short: as §1
Citrobacter freundii = assay: Antibacterial activity against extended-spectrum beta-lactamase harboring Citrobacter freundii ATCC 43864 after 18 to 24 hrs by two-fold serial dilution method; assay type: functional; in short: as §2
[15] = system: Mycobacterium tuberculosis; assay: Antimycobacterial activity against Mycobacterium tuberculosis H37Rv after 7 days; assay type: functional; conditions: 168 h
In short: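 Rapid direct susceptibility test in 48-well plates. Two-fold dilutions of compound from DMSO stocks were mixed with an equal volume of bacterial suspension. Medium-only wells served as growth controls and water-only wells as no-growth controls. Plates were sealed and held at 37 C in a humid box, and controls were checked at 3 days. MIC (90% growth inhibition) was read visually by high-magnification observation of the cells and re-read at 7 days.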

[16] = Cytotoxicity against African green monkey Vero cells assessed as reduction in cell viability after 72 hrs by MTT assay; assay type: cell-based; conditions: chlorocebus sabaeus
In short: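 VERO cells were kept in MEM with Earle's salts and 10% FBS at 37 °C, 5% CO2. They were seeded in 96-well plates and allowed to recover for 24 h. Cells were then exposed to compounds in DMSO over a series from 1000 down to 4 for 72 h. Viability was read by MTT, and CC50 was calculated by Bliss analysis.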

[17] = system: Mycobacterium tuberculosis; assay: Potency index, ratio of ciprofloxacin MIC90 to compound MIC90 for Mycobacterium tuberculosis H37Rv; assay type: functional
[18] = system: Mycobacterium tuberculosis; assay: Potency index, ratio of rifampicin MIC90 to compound MIC90 for Mycobacterium tuberculosis H37Rv; assay type: functional
[19] = Cmax in ICR mouse at 50 mg/kg, po administered as single dose by HPLC analysis; assay type: ADME, organism-based; design: dose 50 mg/kg, route oral; conditions: in vivo
In short: (§3)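 Mice (3 per group), fasted overnight, given a single oral dose of 50 mg/kg as a suspension in 0.5% CMC. Jugular vein blood taken at 0.25, 0.5, 1, 2, 4, 6, 8 and 24 h. Serum proteins precipitated with acetonitrile and centrifuged; the dried supernatant was redissolved in acetonitrile for HPLC. PK parameters were derived directly from the concentration–time data.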

[20] = Tmax in ICR mouse at 50 mg/kg, po administered as single dose by HPLC analysis; assay type: ADME, organism-based; conditions: in vivo; in short: as §3
[21] = AUC (0 to infinity) in ICR mouse at 50 mg/kg, po administered as single dose by HPLC analysis; assay type: ADME, organism-based; design: dose 50 mg/kg, route oral, time infinity; conditions: in vivo; in short: as §3
[22] = Elimination half life in ICR mouse at 50 mg/kg, po administered as single dose by HPLC analysis; assay type: ADME, organism-based; conditions: in vivo, read-out: beta t1/2 (converted)
[23] = Half life in mouse microsomes; assay type: ADME, Microsome

Compound | MIC90 [1] [µg/mL] | MIC90 [2] [µg/mL] | MIC90 (Staphylococcus aureus [3]) [µg/mL] | MIC90 (Staphylococcus aureus [4]) [µg/mL] | MIC90 (Enterococcus faecalis [5]) [µg/mL] | MIC90 (Enterococcus faecalis [6]) [µg/mL] | MIC90 (Enterococcus faecium [7]) [µg/mL] | MIC90 (Enterococcus faecium [8]) [µg/mL] | MIC90 (Escherichia coli [9]) [µg/mL] | MIC90 (Escherichia coli [10]) [µg/mL] | MIC90 (Klebsiella pneumoniae [11]) [µg/mL] | MIC90 (Klebsiella pneumoniae [12]) [µg/mL] | MIC90 (Pseudomonas aeruginosa) [µg/mL] | MIC90 [13] [µg/mL] | MIC90 (Klebsiella aerogenes) [µg/mL] | MIC90 (Serratia marcescens) [µg/mL] | MIC90 (Morganella morganii) [µg/mL] | MIC90 (Providencia rettgeri) [µg/mL] | MIC90 (Proteus vulgaris) [µg/mL] | MIC90 (Proteus mirabilis) [µg/mL] | also measured
CCO/N=C1\C(=O)N(CCCN2CCN(c3cc4c(cc3F)c(=O)c(C(=O)OCCCN3C(=O)/C(=N/OCC)c5cc(C)ccc53)cn4C3CC3)CC2)c2ccc(C)cc21 | 32 (≈ 39 µM) | 64 (≈ 78.1 µM) | 64 (≈ 78.1 µM) | 128 (≈ 156 µM) | 64 (≈ 78.1 µM) | 128 (≈ 156 µM) | 128 (≈ 156 µM) | > 128 | 16 (≈ 19.5 µM) | 16 (≈ 19.5 µM) | 128 (≈ 156 µM) | 32 (≈ 39 µM) | 128 (≈ 156 µM) | 64 (≈ 78.1 µM) | 64 (≈ 78.1 µM) | 64 (≈ 78.1 µM) | 32 (≈ 39 µM) | 64 (≈ 78.1 µM) | 64 (≈ 78.1 µM) | 64 (≈ 78.1 µM) | MIC90 (Enterobacter cloacae): 128 µg/mL (≈ 156 µM); MIC90 [14]: 128 µg/mL (≈ 156 µM); MIC90 (Citrobacter freundii): 64 µg/mL (≈ 78.1 µM); MIC90 [15]: 50 µg/mL (≈ 61 µM); CC50 at 72 h [16]: 64 µg/mL (≈ 78.1 µM)
Cc1ccc2c(c1)C(=O)C(=O)N2CCCN1CCN(c2cc3c(cc2F)c(=O)c(C(=O)O)cn3C2CC2)CC1 | 0.125 (≈ 0.235 µM) | 2 (≈ 3.76 µM) | 0.125 (≈ 0.235 µM) | 0.125 (≈ 0.235 µM) | 0.5 (≈ 0.939 µM) | 0.5 (≈ 0.939 µM) | 4 (≈ 7.51 µM) | 32 (≈ 60.1 µM) | ≤ 0.03 | ≤ 0.03 | 1 (≈ 1.88 µM) | 0.06 (≈ 0.113 µM) | 2 (≈ 3.76 µM) | 0.25 (≈ 0.469 µM) | 0.06 (≈ 0.113 µM) | 0.25 (≈ 0.469 µM) | ≤ 0.03 | ≤ 0.03 | ≤ 0.03 | ≤ 0.03 | MIC90 (Enterobacter cloacae): ≤ 0.03 µg/mL; MIC90 [14]: 0.06 µg/mL (≈ 0.113 µM); MIC90 (Citrobacter freundii): ≤ 0.03 µg/mL; MIC90 [15]: 0.1 µg/mL (≈ 0.188 µM); CC50 at 72 h [16]: 64 µg/mL (≈ 120 µM); Ratio [17]: 4; Ratio [18]: 8; Cmax [19]: 1230 ng/mL; Tmax [20]: 1.3 h; AUC(0-inf) [21]: 4990 ng·h/mL; half-life [22]: 4.1 h; half-life [23]: 0.517 h
O=C(O)c1cn(C2CC2)c2cc(N3CCNCC3)c(F)cc2c1=O [CIPROFLOXACIN] | 0.125 (≈ 0.377 µM) | 64 (≈ 193 µM) | 0.25 (≈ 0.754 µM) | 0.5 (≈ 1.51 µM) | 0.5 (≈ 1.51 µM) | 0.5 (≈ 1.51 µM) | 8 (≈ 24.1 µM) | 128 (≈ 386 µM) | ≤ 0.03 | ≤ 0.03 | 0.5 (≈ 1.51 µM) | ≤ 0.03 | 0.25 (≈ 0.754 µM) | 0.5 (≈ 1.51 µM) | ≤ 0.03 | 0.06 (≈ 0.181 µM) | ≤ 0.03 | ≤ 0.03 | ≤ 0.03 | ≤ 0.03 | MIC90 [14]: 2 µg/mL (≈ 6.04 µM); MIC90 (Citrobacter freundii): ≤ 0.03 µg/mL; MIC90 [15]: 0.78 µg/mL (≈ 2.35 µM); CC50 at 72 h [16]: 128 µg/mL (≈ 386 µM); Cmax [19]: 3130 ng/mL; Tmax [20]: 1.8 h; AUC(0-inf) [21]: 17800 ng·h/mL
